# Measured values as given in ChEMBL document CHEMBL4808214, “Structure-activity relationship studies in substituted sulfamoyl benzamidothiazoles that prolong NF-κB activation” (Bioorg Med Chem, 2021).
# Active and inactive are the calls of the source. No cut-off for these calls is given here.
# What was measured:
# [1] = target: T1, Nuclear factor NF-kappa-B complex (Homo sapiens) (UniProt Q00653+P19838+Q04206); test: Activation of NF-kappaB in human THP1-Blue NF-kappaB cells co-expressing NFkappaB-inducible SEAP assessed as increase in SEAP activity at 5 uM measured after 20 hrs by quanti-blue based colorimetric assay relative to control; type: cell-based; conditions: filed as activator
# Summary of the method: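 THP1-Blue NF-κB reporter cells plated at 10^5/well in RPMI with 10% FBS, penicillin/streptomycin and Normocin. Compound added at 5 μM final (0.5% DMSO), then incubated 20 h. Secreted SEAP in the supernatant was read colorimetrically with QuantiBlue at 630 nm. Two-point normalization set vehicle (0.5% DMSO) as 100% and a reference activator as 200%.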
# THP-1 = test: Cytotoxicity against human THP-1 cells assessed as cell viability at 5 uM measured after 18 hrs by MTT assay relative to control; type: cell-based; conditions: thp-1, 18 h
# Summary of the method: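 THP-1 cells were plated at 10^5/well in RPMI with 10% FBS and penicillin/streptomycin, then given compound at 5 μM final (0.5% DMSO) for 18 h. MTT at 0.5 mg/mL was added for 4–6 h, followed by SDS/HCl lysis buffer overnight. Absorbance was read at 570 nm against a 650 nm reference. Viability was normalized to DMSO as 100%.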
# [2] = target: T1, Nuclear factor NF-kappa-B complex (Homo sapiens); test: Activation of NF-kappaB in human THP-1 cells assessed as increase in IL-8 production in the presence of LPS at 5 uM measured by ELISA relative to control; type: cell-based; conditions: filed as activator
# Summary of the method: (§1)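 THP-1 cells and BMDCs from the femurs and tibias of C57BL/6 mice were treated overnight with compound (5 μM) or vehicle (0.5% DMSO), with or without LPS at 1 ng/mL. Secreted IL-8 (THP-1) and IL-12 (BMDC) in the supernatant were measured by ELISA.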
# BMDC [3] = test: Activation of NF-kappaB in mouse BMDC cells assessed as enhanced IL-12 production in the presence of LPS at 5 uM measured by ELISA relative to control; type: cell-based; conditions: filed as activator; summary of the method: as §1
# BMDC [4] = test: Activation of NF-kappaB in mouse BMDC cells assessed as enhanced IL-12 production at 5 uM measured by ELISA relative to control; type: cell-based; summary of the method: as §1
# Mus musculus = species: Mus musculus; test: Co-adjuvanticity in MPLA/OVA-immunized BALB/c mouse assessed as increase in ovalbumin specific IgG production at 50 nmol treated on day 0 and 21 measured after 28 days by ELISA; type: functional, organism-based; conditions: time 28.0 day
# Summary of the method: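 BALB/c mice aged 7–9 weeks, n=5 per group, were injected into the gastrocnemius muscle on days 0 and 21. Mice were bled on day 28 and OVA-specific IgG titers measured by ELISA. Groups were compared with one-way ANOVA and Dunnett's post hoc test.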
# T1 sequence (P19838 whole entry, looked up): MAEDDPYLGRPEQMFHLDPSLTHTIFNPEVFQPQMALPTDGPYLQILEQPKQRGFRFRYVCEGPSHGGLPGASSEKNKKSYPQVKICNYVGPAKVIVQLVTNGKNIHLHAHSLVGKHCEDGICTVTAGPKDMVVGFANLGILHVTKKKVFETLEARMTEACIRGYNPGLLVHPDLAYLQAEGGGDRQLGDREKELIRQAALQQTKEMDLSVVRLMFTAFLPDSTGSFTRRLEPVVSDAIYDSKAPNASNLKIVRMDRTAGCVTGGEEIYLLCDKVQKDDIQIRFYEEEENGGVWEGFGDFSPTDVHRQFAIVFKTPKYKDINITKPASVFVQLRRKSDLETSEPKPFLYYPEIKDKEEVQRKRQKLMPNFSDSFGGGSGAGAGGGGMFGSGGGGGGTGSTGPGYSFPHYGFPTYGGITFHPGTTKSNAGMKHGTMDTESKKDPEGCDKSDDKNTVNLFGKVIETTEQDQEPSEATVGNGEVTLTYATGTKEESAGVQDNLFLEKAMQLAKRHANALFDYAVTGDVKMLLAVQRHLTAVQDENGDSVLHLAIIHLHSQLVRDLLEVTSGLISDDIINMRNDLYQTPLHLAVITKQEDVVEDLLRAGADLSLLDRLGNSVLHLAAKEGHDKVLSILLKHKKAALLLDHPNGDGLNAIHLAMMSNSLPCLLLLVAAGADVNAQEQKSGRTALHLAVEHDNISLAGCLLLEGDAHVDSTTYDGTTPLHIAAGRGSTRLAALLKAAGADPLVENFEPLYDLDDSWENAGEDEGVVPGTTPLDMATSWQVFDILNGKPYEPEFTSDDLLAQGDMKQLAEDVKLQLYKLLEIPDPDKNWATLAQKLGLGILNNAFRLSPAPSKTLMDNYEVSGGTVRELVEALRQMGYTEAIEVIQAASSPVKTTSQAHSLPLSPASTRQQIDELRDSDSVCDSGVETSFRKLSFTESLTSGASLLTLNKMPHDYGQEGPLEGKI
# T1 sequence (Q00653 whole entry, looked up): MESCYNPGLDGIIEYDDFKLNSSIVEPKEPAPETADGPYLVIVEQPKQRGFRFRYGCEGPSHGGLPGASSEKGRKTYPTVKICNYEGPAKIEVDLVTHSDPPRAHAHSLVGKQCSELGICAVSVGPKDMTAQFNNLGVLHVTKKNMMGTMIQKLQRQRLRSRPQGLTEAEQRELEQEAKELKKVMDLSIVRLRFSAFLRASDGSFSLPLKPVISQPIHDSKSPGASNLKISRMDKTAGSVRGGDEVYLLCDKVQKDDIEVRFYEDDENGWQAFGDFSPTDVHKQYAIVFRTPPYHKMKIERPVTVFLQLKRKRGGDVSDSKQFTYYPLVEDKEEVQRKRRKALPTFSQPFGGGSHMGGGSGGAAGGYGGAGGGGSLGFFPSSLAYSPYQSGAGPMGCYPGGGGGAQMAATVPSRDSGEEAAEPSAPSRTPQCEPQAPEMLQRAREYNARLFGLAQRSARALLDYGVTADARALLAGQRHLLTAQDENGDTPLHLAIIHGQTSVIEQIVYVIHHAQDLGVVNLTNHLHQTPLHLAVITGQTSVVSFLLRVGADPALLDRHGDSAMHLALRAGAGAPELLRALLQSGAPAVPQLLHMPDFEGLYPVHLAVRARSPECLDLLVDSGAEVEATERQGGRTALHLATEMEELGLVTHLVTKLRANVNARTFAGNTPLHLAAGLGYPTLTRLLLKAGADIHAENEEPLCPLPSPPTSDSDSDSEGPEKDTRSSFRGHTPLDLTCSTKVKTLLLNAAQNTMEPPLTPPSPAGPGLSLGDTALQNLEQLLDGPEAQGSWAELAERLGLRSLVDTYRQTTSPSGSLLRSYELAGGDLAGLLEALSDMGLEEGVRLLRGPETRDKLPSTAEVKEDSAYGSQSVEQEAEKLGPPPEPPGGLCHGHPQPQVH
# T1 sequence (Q04206 whole entry, looked up): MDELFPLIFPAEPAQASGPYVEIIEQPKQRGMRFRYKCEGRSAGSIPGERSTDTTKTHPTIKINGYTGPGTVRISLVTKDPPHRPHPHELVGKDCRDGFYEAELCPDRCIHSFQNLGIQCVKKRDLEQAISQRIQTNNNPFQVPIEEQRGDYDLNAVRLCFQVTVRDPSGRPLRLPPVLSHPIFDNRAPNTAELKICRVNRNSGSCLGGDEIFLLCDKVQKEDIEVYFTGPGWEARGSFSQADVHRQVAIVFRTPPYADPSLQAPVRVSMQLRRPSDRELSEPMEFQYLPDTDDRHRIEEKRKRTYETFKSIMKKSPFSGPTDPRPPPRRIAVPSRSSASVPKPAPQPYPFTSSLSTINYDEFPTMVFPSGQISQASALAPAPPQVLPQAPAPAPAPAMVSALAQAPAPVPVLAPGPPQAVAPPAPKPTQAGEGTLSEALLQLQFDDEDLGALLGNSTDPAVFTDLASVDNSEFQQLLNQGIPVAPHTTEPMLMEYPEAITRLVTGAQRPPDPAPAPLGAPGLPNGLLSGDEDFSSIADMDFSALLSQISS
SMILES,Activity [1],Activity (THP-1),Activity [2],Activity (BMDC [3]),Activity (BMDC [4]),Activity (Mus musculus)
Cc1ccc(Br)c(-c2csc(NC(=O)c3ccc(S(=O)(=O)N4CCCCC4)cc3)n2)c1,254%,98%,Active,Active,inactive,–
CCCC1CCN(S(=O)(=O)c2ccc(C(=O)Nc3nc(-c4cc(C)ccc4C)cs3)cc2)CC1,517%,111%,Active,Active,inactive,Active
CCCC1CCN(S(=O)(=O)c2ccc(C(=O)Nc3nc(-c4cc(C)ccc4Br)cs3)cc2)CC1,191%,97%,–,–,–,–
Cc1ccc(C)c(-c2csc(NC(=O)c3ccc(S(=O)(=O)N4CCCCC4)cc3)n2)c1,200%,103%,Active,Active,inactive,–
CCCC#Cc1sc(NC(=O)c2ccc(S(=O)(=O)N3CCCCC3)cc2)nc1-c1cc(C)ccc1C,393%,106%,Active,Active,inactive,Active
